Calls of active or inactive are those of the source. The calls are words filed in the database; no cut-off is given here.
How the values were obtained:
Mus musculus [1] = test: Anticonvulsant activity against mouse model of LiCa/pilocarpine-induced status epilepticus assessed as theta at 20 mg/kg, po for 10 days by EEG method relative to control; format: functional; conditions: time 10 day
How it was run: (§1)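 Male mice (20-30 g), five per group, dosed orally once daily for 10 days. Status epilepticus was then induced with LiCa (3 mEq/kg i.p.), atropine sulfate (1 mg/kg i.p.) 30 min before pilocarpine, and pilocarpine HCl (300 mg/kg i.p.) 2 h after LiCa. Normal controls received oral distilled water. Comparators were untreated SE, phenytoin and lamotrigine. One-way ANOVA with Tukey post-hoc; mean ± SD.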

Mus musculus [2] = test: Anticonvulsant activity against mouse model of LiCa/pilocarpine-induced status epilepticus assessed as Glutamate level in brain at 20 mg/kg, po for 10 days by ELISA relative to control; format: functional; conditions: time 10 day; how it was run: as §1
Mus musculus [3] = test: Anticonvulsant activity against mouse model of LiCa/pilocarpine-induced status epilepticus assessed as amplitude density at 20 mg/kg, po for 10 days by EEG method relative to control; format: functional; conditions: time 10 day; how it was run: as §1
MCF7 [4] = test: Induction of cell cycle arrest in human MCF7 cells assessed as cell accumulation at G2/M phase at IC50 concentration after 24 hrs by propidium iodide staining based flow cytometric analysis (reference value: 3.89%); format: functional
Mus musculus [5] = test: Anticonvulsant activity against mouse model of LiCa/pilocarpine-induced status epilepticus assessed as power pV2 at 20 mg/kg, po for 10 days by EEG method relative to control; format: functional; conditions: time 10 day; how it was run: as §1
MCF7 [6] = test: Induction of apoptosis in human MCF7 cells assessed as increase in caspace-7 protein expression at IC50 concentration after 24 hrs by ELISA; format: functional
How it was run: (§2)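 Cells treated at IC50 for 24 h and lysed in cell extraction buffer. Lysate diluted in standard diluent buffer and human caspase-3, -7, -9, Bax and Bcl-2 quantified by immunoassay kit (pg/mL). Fold change calculated against untreated control cells.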

WI-38 = test: Cytotoxicity against human WI-38 cells assessed as reduction in cell viability after 48 hrs by MTT assay; format: cell-based; conditions: WI-38, 48 h
How it was run: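 Cells from ATCC grown in DMEM with 10% FBS, insulin and 1% penicillin-streptomycin. Plated at 1.2-1.8 × 10,000 cells/well for 24 h, then exposed to compounds in DMSO vehicle for 48 h. MTT 0.5 mg/ml added for 2 h; absorbance read at 570 nm. Experiments run in triplicate.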

MCF7 [7] = test: Induction of apoptosis in human MCF7 cells assessed as decrease in Bcl-2 protein expression at IC50 concentration after 24 hrs by ELISA; format: functional; how it was run: as §2
Mus musculus [8] = test: Anticonvulsant activity against mouse model of LiCa/pilocarpine-induced status epilepticus assessed as amplitude at 20 mg/kg, po for 10 days by EEG method relative to control; format: functional; conditions: time 10 day; how it was run: as §1
MCF7 [9] = test: Induction of cell cycle arrest in human MCF7 cells assessed as cell accumulation at pre-G1 phase at IC50 concentration after 24 hrs by propidium iodide staining based flow cytometric analysis (reference value: 1.49%); format: functional
Mus musculus [10] = test: Anticonvulsant activity against mouse model of LiCa/pilocarpine-induced status epilepticus assessed as GSH level in brain at 20 mg/kg, po for 10 days by calorimetric method relative to control; format: functional; conditions: time 10 day; how it was run: as §1
MCF7 [11] = test: Induction of apoptosis in human MCF7 cells assessed as increase in caspace-9 protein expression at IC50 concentration after 24 hrs by ELISA; format: functional; how it was run: as §2
MCF7 [12] = test: Induction of cell cycle arrest in human MCF7 cells assessed as cell accumulation at S phase at IC50 concentration after 24 hrs by propidium iodide staining based flow cytometric analysis (reference value: 42.34%); format: functional
MCF7 [13] = test: Induction of apoptosis in human MCF7 cells assessed as late apoptotic cells at IC50 concentration after 24 hrs by annexin-V-FITC/PI staining based flow cytometric analysis (reference value: 0.47%)
Mus musculus [14] = test: Anticonvulsant activity against mouse model of LiCa/pilocarpine-induced status epilepticus assessed as total power at 20 mg/kg, po for 10 days by EEG method relative to control; format: functional; conditions: time 10 day; how it was run: as §1
MCF7 [15] = test: Induction of cell cycle arrest in human MCF7 cells assessed as cell increase in accumulation at G2/M phase at IC50 concentration after 24 hrs by propidium iodide staining based flow cytometric analysis; format: functional
Mus musculus [16] = test: Anticonvulsant activity against mouse model of LiCa/pilocarpine-induced status epilepticus assessed as delta at 20 mg/kg, po for 10 days by EEG method relative to control; format: functional; conditions: time 10 day; how it was run: as §1
Mus musculus [17] = test: Anticonvulsant activity against mouse model of LiCa/pilocarpine-induced status epilepticus assessed as GABA level in brain at 20 mg/kg, po for 10 days by ELISA relative to control; format: functional; conditions: time 10 day; how it was run: as §1
Mus musculus [18] = test: Anticonvulsant activity against mouse model of LiCa/pilocarpine-induced status epilepticus assessed as mean power frequency at 20 mg/kg, po for 10 days by EEG method relative to control; format: functional; conditions: time 10 day; how it was run: as §1
MCF7 [19] = test: Induction of apoptosis in human MCF7 cells assessed as increase in Bax protein expression at IC50 concentration after 24 hrs by ELISA; format: functional; how it was run: as §2
MCF7 [20] = test: Induction of apoptosis in human MCF7 cells assessed as increase in late apoptotic cells at IC50 concentration after 24 hrs by annexin-V-FITC/PI staining based flow cytometric analysis; format: functional
Mus musculus [21] = test: Anticonvulsant activity against mouse model of LiCa/pilocarpine-induced status epilepticus assessed as MDA level in brain at 20 mg/kg, po for 10 days by calorimetric method relative to control; format: functional; conditions: time 10 day; how it was run: as §1
Mus musculus [22] = test: Anticonvulsant activity against mouse model of LiCa/pilocarpine-induced status epilepticus assessed as total power density at 20 mg/kg, po for 10 days by EEG method relative to control; format: functional; conditions: time 10 day; how it was run: as §1
Mus musculus [23] = test: Anticonvulsant activity against mouse model of LiCa/pilocarpine-induced status epilepticus assessed as alpha at 20 mg/kg, po for 10 days by EEG method relative to control; format: functional; conditions: time 10 day; how it was run: as §1
MCF7 [24] = test: Induction of apoptosis in human MCF7 cells assessed as increase in early apoptotic cells at IC50 concentration after 24 hrs by annexin-V-FITC/PI staining based flow cytometric analysis; format: functional
[25] = target: T1, Receptor tyrosine-protein kinase erbB-2 (Homo sapiens, UniProt P04626); test: Inhibition of HER2 (unknown origin)
T1 sequence (P04626 whole entry): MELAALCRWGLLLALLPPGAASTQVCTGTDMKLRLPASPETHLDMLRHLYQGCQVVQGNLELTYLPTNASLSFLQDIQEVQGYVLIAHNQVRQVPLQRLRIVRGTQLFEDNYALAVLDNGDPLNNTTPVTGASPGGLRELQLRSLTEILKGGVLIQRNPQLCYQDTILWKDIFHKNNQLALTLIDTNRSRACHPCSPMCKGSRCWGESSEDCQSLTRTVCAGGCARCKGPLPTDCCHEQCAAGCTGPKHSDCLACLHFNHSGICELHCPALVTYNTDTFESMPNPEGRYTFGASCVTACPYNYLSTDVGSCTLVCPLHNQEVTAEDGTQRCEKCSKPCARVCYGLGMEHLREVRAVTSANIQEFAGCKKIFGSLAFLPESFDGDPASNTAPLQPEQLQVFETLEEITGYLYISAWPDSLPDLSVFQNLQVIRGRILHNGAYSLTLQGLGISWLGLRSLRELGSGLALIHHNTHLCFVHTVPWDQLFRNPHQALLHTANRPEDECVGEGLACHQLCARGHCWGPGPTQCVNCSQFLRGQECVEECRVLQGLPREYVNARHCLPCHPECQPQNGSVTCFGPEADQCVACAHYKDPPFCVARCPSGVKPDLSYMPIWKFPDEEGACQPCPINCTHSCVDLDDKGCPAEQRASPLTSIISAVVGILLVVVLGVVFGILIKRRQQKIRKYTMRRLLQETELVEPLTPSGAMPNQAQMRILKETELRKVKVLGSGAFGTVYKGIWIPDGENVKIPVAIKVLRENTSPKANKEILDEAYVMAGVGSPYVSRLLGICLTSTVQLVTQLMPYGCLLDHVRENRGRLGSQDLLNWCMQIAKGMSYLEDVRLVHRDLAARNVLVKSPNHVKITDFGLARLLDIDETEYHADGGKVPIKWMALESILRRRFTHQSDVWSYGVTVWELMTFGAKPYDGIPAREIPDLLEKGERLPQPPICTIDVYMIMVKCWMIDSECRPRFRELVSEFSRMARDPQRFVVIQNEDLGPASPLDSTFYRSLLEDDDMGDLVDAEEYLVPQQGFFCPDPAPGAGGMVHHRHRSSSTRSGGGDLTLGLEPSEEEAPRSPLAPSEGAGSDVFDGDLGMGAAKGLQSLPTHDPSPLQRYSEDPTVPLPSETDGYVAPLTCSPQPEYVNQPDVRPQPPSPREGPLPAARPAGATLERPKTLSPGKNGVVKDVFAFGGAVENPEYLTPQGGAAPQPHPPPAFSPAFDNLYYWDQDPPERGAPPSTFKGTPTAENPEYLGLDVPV
How it was run: (§3)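 Cell-free immunoassay kit measuring EGFR T790M/HER2 kinase inhibition. Percent inhibition screened at 10 µM. IC50 obtained from four concentrations (0.01-10 µM) by fitting E(%) = Emax/(1+[I]/ID50) to a dose-response curve. Mean of two independent replicates.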

[26] = target: Epidermal growth factor receptor (Homo sapiens, UniProt P00533, T790M); test: Inhibition of EGFR T790M mutant (unknown origin)
Epidermal growth factor receptor, sequence (P00533 25-1210 T790M limits assumed): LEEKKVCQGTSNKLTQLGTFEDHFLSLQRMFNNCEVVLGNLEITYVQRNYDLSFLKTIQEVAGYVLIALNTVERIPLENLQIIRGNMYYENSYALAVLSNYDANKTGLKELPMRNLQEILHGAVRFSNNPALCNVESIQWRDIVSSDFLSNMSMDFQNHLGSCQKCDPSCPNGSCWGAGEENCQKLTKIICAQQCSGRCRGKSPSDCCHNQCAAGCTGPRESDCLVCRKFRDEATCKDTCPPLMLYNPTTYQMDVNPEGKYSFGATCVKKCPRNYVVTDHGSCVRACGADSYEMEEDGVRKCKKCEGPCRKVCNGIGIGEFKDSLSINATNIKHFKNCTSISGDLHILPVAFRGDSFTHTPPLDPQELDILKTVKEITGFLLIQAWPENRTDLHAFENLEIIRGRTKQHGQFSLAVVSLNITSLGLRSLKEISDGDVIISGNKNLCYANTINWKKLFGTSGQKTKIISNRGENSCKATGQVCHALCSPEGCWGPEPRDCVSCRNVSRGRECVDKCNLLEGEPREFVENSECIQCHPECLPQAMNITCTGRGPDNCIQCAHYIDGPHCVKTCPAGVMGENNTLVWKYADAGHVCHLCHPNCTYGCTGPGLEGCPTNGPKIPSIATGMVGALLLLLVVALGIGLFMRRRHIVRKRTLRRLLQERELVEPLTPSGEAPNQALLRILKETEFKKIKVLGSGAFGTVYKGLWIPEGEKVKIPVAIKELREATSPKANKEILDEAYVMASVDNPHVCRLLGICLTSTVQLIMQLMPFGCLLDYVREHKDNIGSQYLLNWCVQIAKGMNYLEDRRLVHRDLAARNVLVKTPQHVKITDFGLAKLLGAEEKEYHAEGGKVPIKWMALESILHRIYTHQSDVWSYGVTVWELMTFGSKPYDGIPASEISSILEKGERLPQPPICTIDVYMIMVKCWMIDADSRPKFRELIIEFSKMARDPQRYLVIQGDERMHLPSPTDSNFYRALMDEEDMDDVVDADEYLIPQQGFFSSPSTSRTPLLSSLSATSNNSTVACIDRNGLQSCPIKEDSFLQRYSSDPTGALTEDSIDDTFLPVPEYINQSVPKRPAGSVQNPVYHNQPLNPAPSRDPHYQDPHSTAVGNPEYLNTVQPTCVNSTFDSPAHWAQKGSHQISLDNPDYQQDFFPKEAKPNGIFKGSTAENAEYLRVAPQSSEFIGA

MCF7 [27] = test: Induction of apoptosis in human MCF7 cells assessed as increase in caspace-3 protein expression at IC50 concentration after 24 hrs by ELISA; format: functional; how it was run: as §2
MCF7 [28] = test: Induction of apoptosis in human MCF7 cells assessed as increase in Bax/Bcl-2 ratio at IC50 concentration after 24 hrs by ELISA; format: functional, cell-based; how it was run: as §2
[29] = target: T1, Receptor tyrosine-protein kinase erbB-2; test: Inhibition of HER2 (unknown origin) at 10 uM relative to control; how it was run: as §3
Mus musculus [30] = test: Anticonvulsant activity against mouse model of LiCa/pilocarpine-induced status epilepticus assessed as spectral edge frequency at 20 mg/kg, po for 10 days by EEG method relative to control; format: functional; conditions: time 10 day; how it was run: as §1
MCF7 [31] = test: Induction of cell cycle arrest in human MCF7 cells assessed as cell accumulation at G1 phase at IC50 concentration after 24 hrs by propidium iodide staining based flow cytometric analysis (reference value: 53.77%); format: functional
MCF7 [32] = test: Induction of apoptosis in human MCF7 cells assessed as early apoptotic cells at IC50 concentration after 24 hrs by annexin-V-FITC/PI staining based flow cytometric analysis (reference value: 0.84%)

Structure (SMILES): COc1ccc(/C=C2/N=C(c3ccc(Cl)cc3)N(C(=O)Cc3nc4c(c(C)nn4-c4ccccc4)c(=O)[nH]3)NC2=O)cc1
- Activity (Mus musculus [1]): 55.17%
- Activity (Mus musculus [2]): -36.07%
- Activity (Mus musculus [3]): 67.48%
- Activity (MCF7 [4]): 46.57%
- Activity (Mus musculus [5]): 132.38%
- fold change (FC) (MCF7 [6]): 7.9
- IC50 (WI-38): 54.9 nM
- fold change (FC) (MCF7 [7]): 3.4
- Activity (Mus musculus [8]): 47.56%
- Activity (MCF7 [9]): 22.12%
- Activity (Mus musculus [10]): 179.51%
- fold change (FC) (MCF7 [11]): 22.9
- Activity (MCF7 [12]): 28.34%
- Activity (MCF7 [13]): 13.9%
- Activity (Mus musculus [14]): 13.12%
- fold change (FC) (MCF7 [15]): 11.97
- Activity (Mus musculus [16]): 258.15%
- Activity (Mus musculus [17]): 71.54%
- Activity (Mus musculus [18]): -28.59%
- fold change (FC) (MCF7 [19]): 5.6
- fold change (FC) (MCF7 [20]): 29.5
- Activity (Mus musculus [21]): -50%
- Activity (Mus musculus [22]): 174.78%
- Activity (Mus musculus [23]): 28.04%
- fold change (FC) (MCF7 [24]): 5.6
- IC50 [25]: 866 nM
- IC50 [26]: 227 nM
- fold change (FC) (MCF7 [27]): 12
- Activity (MCF7 [28]): Active
- inhibition [29]: 86.7%
- Activity (Mus musculus [30]): -20.21%
- Activity (MCF7 [31]): 25.09%
- Activity (MCF7 [32]): 4.98%

From ChEMBL document CHEMBL4732181, “Pyrazolo[3,4-d]pyrimidine-based dual EGFR T790M/HER2 inhibitors: Design, synthesis, structure-activity relationship and biological activity as potential antitumor and anticonvulsant agents” (Eur J Med Chem, 2021)
